Data published in ChEMBL document CHEMBL4627265, “Optimization of 8-oxoadenines with toll-like-receptor 7 and 8 activity” (Bioorg Med Chem Lett, 2020).
pEC50: −log10 of the molar value. Calls of active or inactive are those of the source. The rule behind the calls is not given here.

Columns and labels:
Assay type in all cases: cell-based
[1] = target: T1, Toll-like receptor 8 (Homo sapiens) (UniProt Q9NR97); experiment: Agonist activity at TLR8 in human PBMC assessed as TNFalpha level at 10 uM
T1 sequence (whole entry): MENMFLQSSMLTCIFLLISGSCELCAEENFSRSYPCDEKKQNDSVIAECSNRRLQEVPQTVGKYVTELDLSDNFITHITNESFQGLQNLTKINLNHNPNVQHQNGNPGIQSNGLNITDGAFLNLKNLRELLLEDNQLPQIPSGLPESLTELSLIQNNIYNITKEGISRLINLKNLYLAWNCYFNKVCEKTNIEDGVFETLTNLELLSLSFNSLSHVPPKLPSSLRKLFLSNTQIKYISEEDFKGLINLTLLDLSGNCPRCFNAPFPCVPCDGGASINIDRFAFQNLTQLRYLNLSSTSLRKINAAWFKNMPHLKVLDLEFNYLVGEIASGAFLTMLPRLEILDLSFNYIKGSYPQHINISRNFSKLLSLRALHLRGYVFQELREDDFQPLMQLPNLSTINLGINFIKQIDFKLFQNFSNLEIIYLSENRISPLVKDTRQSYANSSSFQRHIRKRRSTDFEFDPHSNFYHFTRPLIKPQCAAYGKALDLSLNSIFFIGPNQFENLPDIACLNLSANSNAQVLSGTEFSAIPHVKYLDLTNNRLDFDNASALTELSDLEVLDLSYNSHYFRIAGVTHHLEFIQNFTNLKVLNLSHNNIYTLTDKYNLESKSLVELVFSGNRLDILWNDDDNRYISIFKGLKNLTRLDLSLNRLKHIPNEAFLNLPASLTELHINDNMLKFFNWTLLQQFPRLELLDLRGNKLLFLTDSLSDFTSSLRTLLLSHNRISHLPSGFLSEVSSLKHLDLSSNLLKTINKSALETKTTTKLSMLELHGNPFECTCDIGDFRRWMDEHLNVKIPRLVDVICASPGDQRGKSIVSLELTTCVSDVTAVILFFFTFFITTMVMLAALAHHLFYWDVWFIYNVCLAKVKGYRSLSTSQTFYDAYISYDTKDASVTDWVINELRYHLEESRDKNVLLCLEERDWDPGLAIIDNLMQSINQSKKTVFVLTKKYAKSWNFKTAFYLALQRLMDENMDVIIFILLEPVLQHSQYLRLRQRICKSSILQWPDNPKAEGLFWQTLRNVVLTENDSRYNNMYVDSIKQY
In short: (§1)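 TNFα secretion by hPBMCs across a μM dose range; MEC = lowest dose tested inducing cytokine, PC = dose giving highest level, PL = peak level at 10 μM. Data representative of one of three independent donors.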

[2] = target: TLR7 and TLR8 (Homo sapiens) (UniProt Q9NYK1+Q9NR97); experiment: Agonist activity at TLR7/TLR8 in human PBMC assessed as IFN alpha level
In short: (§2)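 IFNα secretion by hPBMCs across a μM dose range; MEC = lowest dose tested inducing cytokine, PC = dose giving highest level, PL = peak level at 10 μM. Data representative of one of three independent donors.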

[3] = target: T1, Toll-like receptor 8 (Homo sapiens); experiment: Agonist activity at TLR8 in human PBMC assessed as TNFalpha level; in short: as §1
[4] = target: T1, Toll-like receptor 8 (Homo sapiens); experiment: Agonist activity at TLR8 in human PBMC assessed as induction of myeloid dendritic cell maturation by measuring increase in CD80 level at 0.1 uM after 6 hrs by flow cytometry relative to control
In short: (§3)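 hPBMCs stimulated 6 h at a single 0.1 μM dose; HLA-DR, MHC-I, CD80 and CD86 on mDCs and pDCs measured by flow cytometry, expressed as fold change versus unstimulated cells. Mean ± SD of three independent experiments in three different donors.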

Toll-like receptor 8 = target: T2, Toll-like receptor 8 (Homo sapiens, UniProt Q9NR97); experiment: Agonist activity at human TLR8 expressed in HEK293 cells assessed as induction of NFKappaB activity after 24 hrs by SEAP reporter gene assay
T2 sequence (Q9NR97 whole entry): T1 sequence (whole entry)
In short: (§4)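 HEK293 cells stably transfected with hTLR7 or hTLR8 plus an NFκB-driven SEAP reporter, treated 24 h with compound over a μM range; SEAP secretion read out. EC50 as mean ± SD of three (TLR7) or four (TLR8) independent experiments.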

[5] = target: T3, Toll-like receptor 7 (Homo sapiens) (UniProt Q9NYK1); experiment: Agonist activity at TLR7 in human PBMC assessed as IFNalpha stimulation at 10 uM; in short: as §2
T3 sequence (whole entry): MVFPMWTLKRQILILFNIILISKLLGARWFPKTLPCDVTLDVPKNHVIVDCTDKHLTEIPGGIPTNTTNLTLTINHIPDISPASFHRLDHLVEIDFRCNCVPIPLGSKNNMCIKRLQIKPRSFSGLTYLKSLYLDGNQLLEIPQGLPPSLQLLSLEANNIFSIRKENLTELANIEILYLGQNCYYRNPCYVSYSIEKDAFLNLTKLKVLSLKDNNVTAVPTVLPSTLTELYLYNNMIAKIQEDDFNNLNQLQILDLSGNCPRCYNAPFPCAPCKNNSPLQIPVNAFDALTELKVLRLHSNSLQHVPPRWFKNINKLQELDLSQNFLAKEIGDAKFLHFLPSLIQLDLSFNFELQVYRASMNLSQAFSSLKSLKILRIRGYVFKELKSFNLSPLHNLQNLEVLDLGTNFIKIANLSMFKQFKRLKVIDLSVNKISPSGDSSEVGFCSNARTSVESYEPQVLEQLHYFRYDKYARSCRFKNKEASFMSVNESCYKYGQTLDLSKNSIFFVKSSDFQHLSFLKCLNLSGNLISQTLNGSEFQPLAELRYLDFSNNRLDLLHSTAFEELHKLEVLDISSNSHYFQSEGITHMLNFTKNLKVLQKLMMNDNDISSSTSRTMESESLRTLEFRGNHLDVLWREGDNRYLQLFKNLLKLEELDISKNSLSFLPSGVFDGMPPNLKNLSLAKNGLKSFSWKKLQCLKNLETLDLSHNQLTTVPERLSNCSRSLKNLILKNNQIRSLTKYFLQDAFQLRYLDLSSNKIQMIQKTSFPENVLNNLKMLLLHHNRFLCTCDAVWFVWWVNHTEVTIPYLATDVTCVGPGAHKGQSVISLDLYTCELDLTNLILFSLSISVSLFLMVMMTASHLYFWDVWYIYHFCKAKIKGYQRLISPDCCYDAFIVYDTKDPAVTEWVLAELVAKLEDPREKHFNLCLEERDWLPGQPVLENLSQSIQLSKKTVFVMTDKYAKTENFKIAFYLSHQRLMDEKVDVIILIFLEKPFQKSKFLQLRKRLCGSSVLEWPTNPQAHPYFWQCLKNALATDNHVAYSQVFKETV

[6] = target: T1, Toll-like receptor 8 (Homo sapiens); experiment: Agonist activity at TLR8 in human PBMC assessed as induction of myeloid dendritic cell maturation by measuring HLA-DR level at 0.1 uM after 6 hrs by flow cytometry; in short: as §3
Toll-like receptor 7 = target: T4, Toll-like receptor 7 (Homo sapiens, UniProt Q9NYK1); experiment: Agonist activity at human TLR7 expressed in HEK293 cells assessed as induction of NFKappaB activity after 24 hrs by SEAP reporter gene assay; in short: as §4
T4 sequence (Q9NYK1 whole entry): T3 sequence (whole entry)

[7] = target: T1, Toll-like receptor 8 (Homo sapiens); experiment: Agonist activity at TLR8 in human PBMC assessed as induction of myeloid dendritic cell maturation by measuring CD86 level at 0.1 uM after 6 hrs by flow cytometry; in short: as §3

In the case of CCC[C@H](C)Oc1nc(N)c2[nH]c(=O)n(CC3CCN(CCO)CC3)c2n1, the Activity [1] was 10300 pg/mL, the ECmax [2] was 0.08 µM and the MEC [2] was 0.016 µM. The MEC [3] was 2 µM, the fold change (FC) [4] was 1.5 and the pEC50 (Toll-like receptor 8) was 5.67. For the same molecule, the Activity [5] was 4750 pg/mL, the Activity [6] was “inactive” and the pEC50 (Toll-like receptor 7) was 5.39. The Activity [7] was “inactive”.
